Publication PMC2910749 (Chembiochem : a European journal of chemical biology, 2008)
Substitutions are numbered along the chain they refer to. pIC50: −log10 of the molar value.

What was measured:
almond β-Glc = assay: Glycosidase specificity: almond β-glucosidase inhibition; format: biochemical; conditions: for pIC50: pNPGlc (1.6 mM)
human β-Gal = biological target: T1, human β-Gal (Homo sapiens, UniProt P16278); assay: Glycosidase specificity: β-Gal inhibition; format: biochemical
T1 sequence (P16278 29-677): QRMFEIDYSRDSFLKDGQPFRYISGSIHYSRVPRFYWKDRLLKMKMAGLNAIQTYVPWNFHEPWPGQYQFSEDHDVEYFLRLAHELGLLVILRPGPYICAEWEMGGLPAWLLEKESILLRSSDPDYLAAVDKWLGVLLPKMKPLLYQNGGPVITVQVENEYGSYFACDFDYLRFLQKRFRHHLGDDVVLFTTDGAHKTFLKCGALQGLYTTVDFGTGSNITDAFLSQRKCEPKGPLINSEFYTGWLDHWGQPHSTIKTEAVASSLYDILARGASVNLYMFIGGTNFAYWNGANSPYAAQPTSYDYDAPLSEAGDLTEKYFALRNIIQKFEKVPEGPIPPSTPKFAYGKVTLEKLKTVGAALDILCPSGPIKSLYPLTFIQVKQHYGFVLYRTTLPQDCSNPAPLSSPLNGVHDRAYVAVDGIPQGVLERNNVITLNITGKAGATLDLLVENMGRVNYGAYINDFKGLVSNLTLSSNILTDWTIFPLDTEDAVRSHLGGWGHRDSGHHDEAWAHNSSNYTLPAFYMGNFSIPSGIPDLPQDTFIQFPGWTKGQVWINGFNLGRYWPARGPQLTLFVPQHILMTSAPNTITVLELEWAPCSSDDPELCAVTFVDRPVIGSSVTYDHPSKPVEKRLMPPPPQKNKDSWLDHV

[1] = biological target: T2, lysosomal GCase in N370S/N370S GD cells (Homo sapiens, UniProt P04062, N409S); assay: Lysosome-enriched fraction; format: cell-based; conditions: 12.5 μM, five days
T2 sequence (P04062 40-536 N409S): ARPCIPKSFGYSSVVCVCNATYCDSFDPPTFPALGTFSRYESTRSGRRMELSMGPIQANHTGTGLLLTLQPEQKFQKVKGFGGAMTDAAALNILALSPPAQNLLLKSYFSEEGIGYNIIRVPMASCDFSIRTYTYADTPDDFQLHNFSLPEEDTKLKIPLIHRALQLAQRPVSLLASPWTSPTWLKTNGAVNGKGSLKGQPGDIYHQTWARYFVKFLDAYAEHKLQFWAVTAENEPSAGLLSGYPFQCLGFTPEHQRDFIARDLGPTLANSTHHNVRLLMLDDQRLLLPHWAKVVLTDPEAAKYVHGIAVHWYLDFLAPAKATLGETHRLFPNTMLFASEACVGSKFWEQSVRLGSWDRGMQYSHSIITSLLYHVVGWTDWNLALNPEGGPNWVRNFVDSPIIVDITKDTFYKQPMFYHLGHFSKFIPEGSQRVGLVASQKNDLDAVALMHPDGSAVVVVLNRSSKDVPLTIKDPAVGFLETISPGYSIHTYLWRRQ
How it was run: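 N370S/N370S GD fibroblasts treated for five days with test compound (12.5 μM) or 0.1% DMSO. Labelled with iron-dextran colloid and lysosomes enriched by magnetic chromatography. Lysosomal GCase monitored with MUGlc. Fractions (1 μg) run on 10% SDS-PAGE and transferred to nitrocellulose. Probed with rabbit polyclonal anti-human GCase or mouse monoclonal Lamp-2 and developed by chemiluminescence.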

GD patient fibroblasts = assay: Toxicity in treated GD patient fibroblasts; format: cell-based, human; conditions: for effect on Hex activity (indicator of toxicity): N370S/N370S cells, five days, at concentrations that increase GCase; for concentrations showing signs of toxicity: parallel decrease in intracellular GCase and Hex activities, N370S/N370S
How it was run: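 N370S/N370S patient fibroblasts at about 50% confluence given fresh α-MEM-FBS with test compound over a concentration range (DMSO stock, 1:100) and grown 5 days at 37 °C, in triplicate. Lysates in Triton X-100/TdC in CP pH 5.5 were split: GCase with MUGlc and lysosomal Hex with MUG as a toxicity control. Endpoint stopped at pH 10.5, ex 365/em 450 nm. Activities relative to DMSO-only cells; SD of n=3.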

GCase [2] = biological target: T3, GCase (Homo sapiens, UniProt P04062, R534H); assay: Heat inactivation; format: biochemical; conditions: 50 °C, wild-type GCase
T3 sequence (P04062 40-536 R534H): T2 sequence (P04062 40-536 N409S) with S370N, R495H
How it was run: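 Human GCase (cerezyme) diluted 1/200–1/400 in 20 mM CP pH 5.5 with 0.2% TdC, with test compound (six concentrations) or DMSO. Split into two aliquots: one kept on ice, one heated at 50 °C for 20 min, then cooled on ice. Equilibrated 10 min at room temperature, then 0.8 mM MUGlc for 20 min. Remaining activity = heated/unheated ratio for the same compound.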

human Hex = biological target: T4, human Hex (Homo sapiens, UniProt P07686); assay: Glycosidase specificity: Hex inhibition; format: biochemical
T4 sequence (P07686 122-556): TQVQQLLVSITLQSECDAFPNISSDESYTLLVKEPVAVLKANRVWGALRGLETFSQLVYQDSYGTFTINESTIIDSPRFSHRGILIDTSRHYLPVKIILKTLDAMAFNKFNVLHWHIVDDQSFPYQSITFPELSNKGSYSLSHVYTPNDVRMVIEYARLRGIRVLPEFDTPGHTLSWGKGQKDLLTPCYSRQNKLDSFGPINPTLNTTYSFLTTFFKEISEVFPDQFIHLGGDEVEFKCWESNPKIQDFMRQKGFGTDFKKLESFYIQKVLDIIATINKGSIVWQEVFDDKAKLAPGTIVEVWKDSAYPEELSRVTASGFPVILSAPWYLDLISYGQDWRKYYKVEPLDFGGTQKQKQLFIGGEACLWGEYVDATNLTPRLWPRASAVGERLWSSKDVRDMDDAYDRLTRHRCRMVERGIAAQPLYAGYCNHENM

GCase [3] = biological target: T3, GCase; assay: Hydrogen/deuterium exchange mass spectrometry of GCase with ligand; format: binding; conditions: 59-fold molar excess of ligand, 26 peptides

inhibition of almond enzyme (almond β-Glc) | pIC50 (almond β-Glc) | pIC50 (human β-Gal) | inhibition of β-Gal (human β-Gal) | increase of GCase levels in lysosomes [1] | effect on thermal denaturation of GCase (GCase [2]) | inhibition of Hex (human Hex) | number of GCase peptides (regions) perturbed in H/D-Ex (GCase [3]) | IC50 for almond β-glucosidase increased relative to human GCase (almond β-Glc) [fold] | SMILES | effect on Hex activity (indicator of toxicity) (GD patient fibroblasts) | concentrations showing signs of toxicity (GD patient fibroblasts)
virtually non-inhibitory | < 2.94 | < 2.94 | no inhibition | more than twofold | attenuated thermal denaturation | no inhibition | 1/26 | – | O=C(Nc1ccncc1)c1ccc(Oc2cc(Cl)cc(Cl)c2)o1 [compound 2, 5-(3,5-dichlorophenoxy)-N-(4-pyridinyl)-2-furamide] | did not affect the activity of Hex | greater than 30 μM
– | 3.72 | 3.24 | – | more than twofold | attenuated thermal denaturation | did not inhibit | 6/26 | 24 | Cc1ccc(Sc2cccc3nc(N)nc(N)c23)cc1 [compound 1, 5-((4-methylphenyl)thio)quinazoline-2,4-diamine] | did not affect the activity of Hex | greater than 30 μM
